Measurements from ChEMBL document CHEMBL4725283, “Selective Peptidomimetic Inhibitors of NTMT1/2: Rational Design, Synthesis, Characterization, and Crystallographic Studies” (J Med Chem, 2020).
Calls of active or inactive are those of the source. The rule behind the calls is not given here.

Key:
[1] = molecular target: T1, N-terminal Xaa-Pro-Lys N-methyltransferase 1 (Homo sapiens, UniProt Q9BV86); test: Binding affinity to recombinant human full-length His6-tagged NTMT1 (1 to 222 residues) by ITC assay
T1 sequence (Q9BV86 whole entry): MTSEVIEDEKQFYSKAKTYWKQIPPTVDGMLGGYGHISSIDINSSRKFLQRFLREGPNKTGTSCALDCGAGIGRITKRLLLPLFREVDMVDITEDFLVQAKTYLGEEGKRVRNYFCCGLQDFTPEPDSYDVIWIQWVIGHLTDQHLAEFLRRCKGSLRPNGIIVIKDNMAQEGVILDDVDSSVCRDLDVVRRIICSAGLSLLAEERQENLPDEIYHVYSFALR
Outline: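 ITC at 25 °C. Purified protein (NTMT1 for line 1, NTMT2 for line 2) in 20 mM Tris-HCl pH 7.5, 150 mM NaCl, 0.5 mM TCEP at 30–50 µM final. Compound at 0.5–1 mM in the same buffer, titrated in as 26 injections of 10 µl, 180 s apart, reference power 15 µcal/sec.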

[2] = species on record: Homo sapiens; test: Selectivity for human NTMT2 over human MLL1 complex at 100 uM
Outline: (§1)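 Single-point panel screen against 41 PKMTs, PRMTs, DNMTs and NTMT1/2. Each compound was tested at 100 µM, in duplicate (n=2).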

[3] = molecular target: T2, N-terminal Xaa-Pro-Lys N-methyltransferase 1 (Homo sapiens) (UniProt Q9BV86); test: Competitive inhibition of recombinant human full-length His6-tagged NTMT1 (1 to 222 residues) expressed in Escherichia coli BL21-CodonPlus(DE3)-RIL competent cells pre-incubated for 10 mins in presence of fixed SAM and SAHH before varying levels of RCC1-6 addition and measured after 15 mins by fluorescence based SAHH-coupled assay; settings: time 25.0 min
T2 sequence (whole entry): T1 sequence (Q9BV86 whole entry)
Outline: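 After 10 min at 37 °C, started with RCC1-6 at 0.5, 1, 1.5, 2, 4 or 8 µM. Read Ex 370/Em 500 nm for 15 min at 37 °C. Triplicate IC50 at each level plotted against [RCC1-6]/Km.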

[4] = species on record: Homo sapiens; test: Selectivity for human NTMT2 over human SET8 at 100 uM; outline: as §1
[5] = species on record: Homo sapiens; test: Selectivity for human NTMT1 over human PRDMT8 at 100 uM
Outline: (§2)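 Panel of 41 PKMTs, PRMTs, DNMTs and NTMT1/2, tested at 100 µM compound in duplicate (n=2).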

[6] = species on record: Homo sapiens; test: Selectivity for human NTMT1 over human NSD1 at 100 uM; outline: as §2
[7] = species on record: Homo sapiens; test: Selectivity for human NTMT1 over human PRDMT6 at 100 uM; outline: as §2
[8] = species on record: Homo sapiens; test: Selectivity for human NTMT2 over human PRDMT3 at 100 uM; outline: as §1
[9] = species on record: Homo sapiens; test: Selectivity for human NTMT1 over human SET7/9 at 100 uM; outline: as §2
[10] = species on record: Homo sapiens; test: Selectivity for human NTMT1 over human PRDMT3 at 100 uM; outline: as §2
[11] = species on record: Homo sapiens; test: Selectivity for human NTMT1 over human MLL1 complex at 100 uM; outline: as §2
[12] = species on record: Homo sapiens; test: Selectivity for human NTMT2 over human PRDMT5/MEP50 complex at 100 uM; outline: as §1
[13] = species on record: Homo sapiens; test: Selectivity for human NTMT1 over human NSD2 T1150A mutant at 100 uM; outline: as §2
[14] = species on record: Homo sapiens; test: Selectivity for human NTMT2 over human MLL4 complex at 100 uM; outline: as §1
[15] = species on record: Homo sapiens; test: Selectivity for human NTMT1 over human SUV420H1TV2 at 100 uM; outline: as §1
[16] = species on record: Homo sapiens; test: Selectivity for human NTMT1 over human NSD2 E1099K mutant at 100 uM; outline: as §2

N=C(N)NCCC[C@H](NC(=O)[C@H](CCCCN)NC(=O)[C@@H]1CCCN1C(=O)Cc1ccc(O)cc1)C(N)=O
Kd [1]: 3 µM | Selectivity ratio [2]: > 100 | inhibition [3]: Active | Selectivity ratio [4]: > 100 | Selectivity ratio [5]: > 100 | Selectivity ratio [6]: > 100 | Selectivity ratio [7]: > 100 | Selectivity ratio [8]: > 100 | Selectivity ratio [9]: > 100 | Selectivity ratio [10]: > 100 | Selectivity ratio [11]: > 100 | Selectivity ratio [12]: > 100 | Selectivity ratio [13]: > 100 | Selectivity ratio [14]: > 100 | Selectivity ratio [15]: > 100 | Selectivity ratio [16]: > 100
